In ChEMBL document CHEMBL4007470, “Discovery of a 2'-fluoro-2'-C-methyl C-nucleotide HCV polymerase inhibitor and a phosphoramidate prodrug with favorable properties” (Bioorg Med Chem Lett, 2017):
Values after ≈ are worked out from the molar mass of the structure shown.

Legend:
Hepatitis C virus [1] = assay: Antiviral activity against HCV genotype 4a infected in human HuH7 cells by luciferase reporter gene assay; assay type: functional, cell-based, Hepacivirus hominis; settings: Hepatitis C virus, genotype 4a, Huh-7
Hepatitis C virus [2] = assay: Antiviral activity against HCV genotype 1a infected in human HuH7 cells by luciferase reporter gene assay; assay type: functional, cell-based, Hepacivirus hominis, subtype 1a; settings: Hepatitis C virus, subtype 1a, Huh-7
Hepatitis C virus [3] = assay: Antiviral activity against HCV genotype 1b infected in human HuH7 cells by luciferase reporter gene assay; assay type: functional, cell-based, Hepacivirus hominis; settings: Hepatitis C virus, genotype 1b, Huh-7
How it was run: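 Luciferase-reporter genotype 1b subgenomic replicon in Huh-7 cells; EC50 is concentration giving 50% inhibition. Values are averages of at least three repeats.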

[4] = Half life in human plasma at 2 uM by LC-MS/MS analysis; assay type: ADME, cell-free
How it was run: (§1)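 Compound at 2 μM incubated in plasma at 37 °C for up to 4 h. Aliquots quenched with 9 volumes of acetonitrile containing internal standard, then centrifuged. Supernatant analysed by LC-MS/MS.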

[5] = Half life in hamster plasma at 2 uM by LC-MS/MS analysis; assay type: ADME, cell-free; settings: cricetinae; how it was run: as §1
[6] = Half life in hamster intestinal S9 fractions at 2 uM by LC-MS/MS analysis; assay type: ADME, Intestine; settings: cricetinae, intestinal S9 fractions
[7] = Hepatic extraction in human liver S9 fractions at 2 uM by LC-MS/MS analysis; assay type: ADME; settings: liver S9 fractions, read-out: ERH
How it was run: (§2)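 Compound at 2 μM incubated with S9 fractions at 37 °C for 90 min with NADPH and UDPGA. Quenched with aqueous acetonitrile/methanol containing internal standard and analysed by LC-MS/MS. Half-life from an exponential fit assuming first-order kinetics. Hepatic extraction predicted from half-life using the well-stirred model.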

[8] = Hepatic extraction in hamster liver S9 fractions at 2 uM by LC-MS/MS analysis; assay type: ADME; settings: cricetinae, liver S9 fractions; read-out: ERH; how it was run: as §2
[9] = Half life in human intestinal S9 fractions at 2 uM by LC-MS/MS analysis; assay type: ADME, Intestine; how it was run: as §2
[10] = Solubility of the compound in pH 7.4 solution; assay type: physicochemical
How it was run: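 Solubility measured at pH 7.4 using amorphous material.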

[11] = Permeability of the compound from apical to basolateral side in human Caco2 cells at 10 uM; assay type: ADME, cell-based, Caco-2; settings: Caco-2, read-out: permeability
How it was run: (§3)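 Caco-2 permeability at 10 μM compound, measured in apical-to-basolateral and basolateral-to-apical directions.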

[12] = Prodrug activation in Syrian golden hamster liver assessed as triphosphate metabolite formation at 5 mg equivalents/kg, po after 1 hr by LC-MS/MS analysis; assay type: ADME, organism-based, Mesocricetus auratus; settings: in vivo
How it was run: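 Golden Syrian hamsters (groups of 12) dosed orally at 5 mg-eq/kg in EtOH/PEG400/water buffered with 50 mM pH 4 citrate. Livers harvested under isoflurane at 1 h and extracted in cold KOH/EDTA/70% MeOH with Cl-ATP. Triphosphate measured by LC/MS/MS, with endogenous ATP checked for sample stability.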

Plasma = assay: Stability in rat plasma at 2 uM up to 4 hrs by LC-MS/MS analysis; assay type: ADME, cell-free; how it was run: as §1
[13] = Permeability of the compound from basolateral to apical side in human Caco2 cells at 10 uM; assay type: ADME, cell-based, Caco-2; settings: Caco-2, read-out: permeability; how it was run: as §3
[14] = Inhibition of HCV genotype 1b wild-type NS5B RNA dependent RNA polymerase; design: species or system Hepatitis C virus subtype 1b
[15] = tested on: RNA-directed RNA polymerase (Hepacivirus hominis), O39930 [UNDEFINED MUTATION]; assay: Inhibition of HCV genotype 1b wild-type NS5B RNA dependent RNA polymerase S282T mutant relative to control; settings: Hepatitis C virus subtype 1b

EC50 (Hepatitis C virus [1])	EC50 (Hepatitis C virus [2])	EC50 (Hepatitis C virus [3])	SMILES	other results
11.2 µM	35.2 µM	37.6 µM	CCOC(=O)[C@@H](NP(=O)(OC[C@H]1O[C@@H](c2cnc3c(N)ncnn23)[C@](C)(F)[C@@H]1O)Oc1ccccc1)C(C)C (stereo partly drawn)	–
0.15 µM	0.59 µM	0.8 µM	CCOC(=O)C(C)(C)NP(=O)(OC[C@H]1O[C@@H](c2cnc3c(N)ncnn23)[C@](C)(F)[C@@H]1O)Oc1ccccc1 (stereo partly drawn)	half-life at 2 µM [4]: 7.68 h; half-life at 2 µM [5]: 8.3 h; half-life at 2 µM [6]: 1.67 h; hepatic extraction ratio at 2 µM [7]: 0.62; hepatic extraction ratio at 2 µM [8]: 0.83; half-life at 2 µM [9]: 2.15 h
0.14 µM	0.33 µM	0.66 µM	CCOC(=O)C1(NP(=O)(OC[C@H]2O[C@@H](c3cnc4c(N)ncnn34)[C@](C)(F)[C@@H]2O)Oc2ccccc2)CCC1 (stereo partly drawn)	half-life at 2 µM [4]: 11.1 h; half-life at 2 µM [5]: 7 h; half-life at 2 µM [6]: 1.17 h; hepatic extraction ratio at 2 µM [7]: 0.88; hepatic extraction ratio at 2 µM [8]: 0.91; half-life at 2 µM [9]: 2.92 h
–	1.7 µM	2.2 µM	CCOC(=O)[C@H](Cc1ccccc1)NP(=O)(OC[C@H]1O[C@@H](c2cnc3c(N)ncnn23)[C@](C)(F)[C@@H]1O)Oc1ccccc1 (stereo partly drawn)	–
3.6 µM	36 µM	> 88 µM	CC[C@H](C)OC(=O)C(C)(C)NP(=O)(OC[C@H]1O[C@@H](c2cnc3c(N)ncnn23)[C@](C)(F)[C@@H]1O)Oc1ccccc1 (stereo partly drawn)	–
58.1 µM	> 88 µM	> 88 µM	CC(C)OC(=O)[C@@H](C)NP(=O)(OC[C@H]1O[C@@H](c2cnc3c(N)ncnn23)[C@](C)(F)[C@@H]1O)Oc1ccccc1 (stereo partly drawn)	half-life at 2 µM [4]: 6.33 h; half-life at 2 µM [5]: 11.2 h; half-life at 2 µM [6]: 6.92 h; hepatic extraction ratio at 2 µM [7]: 0.17; hepatic extraction ratio at 2 µM [8]: 0.85; half-life at 2 µM [9]: > 13.2 h
1.1 µM	28.7 µM	> 88 µM	CC[C@@H](C)OC(=O)C(C)(C)NP(=O)(OC[C@H]1O[C@@H](c2cnc3c(N)ncnn23)[C@](C)(F)[C@@H]1O)Oc1ccccc1 (stereo partly drawn)	–
0.83 µM	1.2 µM	3.4 µM	CCOC(=O)CC[C@H](NP(=O)(OC[C@H]1O[C@@H](c2cnc3c(N)ncnn23)[C@](C)(F)[C@@H]1O)Oc1ccccc1)C(=O)OCC (stereo partly drawn)	–
0.37 µM	0.53 µM	0.56 µM	CC[C@@H](C)OC(=O)[C@H](C)NP(=O)(OC[C@H]1O[C@@H](c2cnc3c(N)ncnn23)[C@](C)(F)[C@@H]1O)Oc1ccccc1 (stereo partly drawn)	–
86.2 µM	60.5 µM	> 88 µM	CCOC(=O)[C@H](CCCCNC(C)=O)NP(=O)(OC[C@H]1O[C@@H](c2cnc3c(N)ncnn23)[C@](C)(F)[C@@H]1O)Oc1ccccc1 (stereo partly drawn)	–
0.82 µM	4.3 µM	6.2 µM	COCCOC(=O)C(C)(C)NP(=O)(OC[C@H]1O[C@@H](c2cnc3c(N)ncnn23)[C@](C)(F)[C@@H]1O)Oc1ccccc1 (stereo partly drawn)	–
–	68.3 µM	83.7 µM	CC(C)OC(=O)C1(NP(=O)(OC[C@H]2O[C@@H](c3cnc4c(N)ncnn34)[C@](C)(F)[C@@H]2O)Oc2ccccc2)CCCCC1 (stereo partly drawn)	–
2.1 µM	7.9 µM	7.3 µM	CC[C@H](C)OC(=O)[C@@H](C)NP(=O)(OC[C@H]1O[C@@H](c2cnc3c(N)ncnn23)[C@](C)(F)[C@@H]1O)Oc1ccccc1 (stereo partly drawn)	–
> 88 µM	> 88 µM	> 88 µM	CC(C)OC(=O)[C@@H](NP(=O)(OC[C@H]1O[C@@H](c2cnc3c(N)ncnn23)[C@](C)(F)[C@@H]1O)Oc1ccccc1)C(C)C (stereo partly drawn)	–
0.38 µM	1 µM	2 µM	CCOC(=O)C1(NP(=O)(OC[C@H]2O[C@@H](c3cnc4c(N)ncnn34)[C@](C)(F)[C@@H]2O)Oc2ccccc2)CCCC1 (stereo partly drawn)	–
3.9 µM	11.3 µM	51.6 µM	CC(C)OC(=O)C1(NP(=O)(OC[C@H]2O[C@@H](c3cnc4c(N)ncnn34)[C@](C)(F)[C@@H]2O)Oc2ccccc2)CCCC1 (stereo partly drawn)	–

Further lines, the compound ahead of its results:

SMILES	EC50 (Hepatitis C virus [1])	EC50 (Hepatitis C virus [2])	EC50 (Hepatitis C virus [3])	other results
CC(C)OC(=O)C1(NP(=O)(OC[C@H]2O[C@@H](c3cnc4c(N)ncnn34)[C@](C)(F)[C@@H]2O)Oc2ccccc2)CCOCC1 (stereo partly drawn)	7 µM	14.4 µM	29.1 µM	–
CC(C)C[C@H](NP(=O)(OC[C@H]1O[C@@H](c2ccc3c(N)ncnn23)[C@](C)(F)[C@@H]1O)Oc1ccccc1)C(=O)OC(C)C (stereo partly drawn)	0.59 µM	0.74 µM	0.69 µM	–
CC(C)OC(=O)[C@H](C)N[P@](=O)(OC[C@H]1O[C@@H](c2cnc3c(N)ncnn23)[C@](C)(F)[C@@H]1O)Oc1ccccc1	0.11 µM	0.51 µM	0.67 µM	solubility [10]: 642 µg/mL (≈ 1160 µM); half-life at 2 µM [4]: > 13.2 h; Papp A→B at 10 µM [11]: 0.94 ×10⁻⁶ cm/s; half-life at 2 µM [5]: > 13.2 h; half-life at 2 µM [6]: 0.183 h; liver triphosphate concentration [12]: 0.34 µM; Stability (Plasma): Unstable; hepatic extraction ratio at 2 µM [7]: 0.65; hepatic extraction ratio at 2 µM [8]: 0.97; half-life at 2 µM [9]: 9.83 h; Papp B→A at 10 µM [13]: 16.6 ×10⁻⁶ cm/s
CC[C@H](NP(=O)(OC[C@H]1O[C@@H](c2cnc3c(N)ncnn23)[C@](C)(F)[C@@H]1O)Oc1ccccc1)C(=O)OC(C)C (stereo partly drawn)	2 µM	2.6 µM	5.6 µM	–
CCOC(=O)[C@@H](C)NP(=O)(OC[C@H]1O[C@@H](c2cnc3c(N)ncnn23)[C@](C)(F)[C@@H]1O)Oc1ccccc1 (stereo partly drawn)	5.7 µM	14.7 µM	26.4 µM	half-life at 2 µM [4]: 11.4 h; half-life at 2 µM [5]: 5.27 h; half-life at 2 µM [6]: 3.2 h; hepatic extraction ratio at 2 µM [7]: 0.28; hepatic extraction ratio at 2 µM [8]: 0.84; half-life at 2 µM [9]: > 13.2 h
C[C@@]1(F)[C@H](O)[C@@H](COP(=O)(O)OP(=O)(O)OP(=O)(O)O)O[C@H]1c1ccc2c(N)ncnn12	–	–	> 89 µM	IC50 [14]: 0.046 µM; fold change (FC) [15]: 2.8
CCOC(=O)[C@@H](NP(=O)(OC[C@H]1O[C@@H](c2cnc3c(N)ncnn23)[C@](C)(F)[C@@H]1O)Oc1ccccc1)C(C)(C)C (stereo partly drawn)	> 88 µM	> 88 µM	> 88 µM	–
COCCOC(=O)C1(NP(=O)(OC[C@H]2O[C@@H](c3cnc4c(N)ncnn34)[C@](C)(F)[C@@H]2O)Oc2ccccc2)CCC1 (stereo partly drawn)	1.5 µM	3.4 µM	6.1 µM	–
CCOC(=O)[C@H](CCCCN)NP(=O)(OC[C@H]1O[C@@H](c2cnc3c(N)ncnn23)[C@](C)(F)[C@@H]1O)Oc1ccccc1 (stereo partly drawn)	62.5 µM	> 88 µM	> 88 µM	–
CCOC(=O)C[C@H](NP(=O)(OC[C@H]1O[C@@H](c2cnc3c(N)ncnn23)[C@](C)(F)[C@@H]1O)Oc1ccccc1)C(=O)OCC (stereo partly drawn)	2.3 µM	3.3 µM	8.6 µM	–
CC(C)(C)COC(=O)C1(NP(=O)(OC[C@H]2O[C@@H](c3cnc4c(N)ncnn34)[C@](C)(F)[C@@H]2O)Oc2ccccc2)CCC1 (stereo partly drawn)	77.8 µM	72.4 µM	> 88 µM	–
CC[C@@H](C)OC(=O)[C@@H](C)NP(=O)(OC[C@H]1O[C@@H](c2cnc3c(N)ncnn23)[C@](C)(F)[C@@H]1O)Oc1ccccc1 (stereo partly drawn)	> 88 µM	> 88 µM	> 88 µM	–
C[C@@]1(O)[C@H](O)[C@@H](COP(=O)(O)OP(=O)(O)OP(=O)(O)O)O[C@H]1c1ccc2c(N)ncnn12	–	–	> 89 µM	IC50 [14]: 0.29 µM; fold change (FC) [15]: > 30
C[C@@]1(F)[C@H](O)[C@@H](COP(=O)(O)OP(=O)(O)OP(=O)(O)O)O[C@@]1(C#N)c1ccc2c(N)ncnn12 [GS-441326]	–	–	> 89 µM	IC50 [14]: 0.42 µM; fold change (FC) [15]: 6
CC(C)(C)COC(=O)C(C)(C)NP(=O)(OC[C@H]1O[C@@H](c2cnc3c(N)ncnn23)[C@](C)(F)[C@@H]1O)Oc1ccccc1 (stereo partly drawn)	4.3 µM	6.2 µM	20.3 µM	–
CC[C@H](C)OC(=O)[C@H](C)NP(=O)(OC[C@H]1O[C@@H](c2cnc3c(N)ncnn23)[C@](C)(F)[C@@H]1O)Oc1ccccc1 (stereo partly drawn)	0.46 µM	0.81 µM	0.67 µM	–
CC[C@@H](C)OC(=O)C1(NP(=O)(OC[C@H]2O[C@@H](c3cnc4c(N)ncnn34)[C@](C)(F)[C@@H]2O)Oc2ccccc2)CCC1 (stereo partly drawn)	0.35 µM	6.4 µM	> 88 µM	–
CC[C@H](C)OC(=O)C1(NP(=O)(OC[C@H]2O[C@@H](c3cnc4c(N)ncnn34)[C@](C)(F)[C@@H]2O)Oc2ccccc2)CCC1 (stereo partly drawn)	2.1 µM	18.8 µM	16.1 µM	–
CCC[C@H](NP(=O)(OC[C@H]1O[C@@H](c2cnc3c(N)ncnn23)[C@](C)(F)[C@@H]1O)Oc1ccccc1)C(=O)OCC (stereo partly drawn)	0.27 µM	0.39 µM	0.65 µM	–
